Reference: ChEMBL document CHEMBL4765433, “From methylene bridged diindole to carbonyl linked benzimidazoleindole: Development of potent and metabolically stable PCSK9 modulators” (Eur J Med Chem, 2020)
Calls of active or inactive are those of the source. No cut-off for these calls is given here.

Columns and labels:
HepG2 = test: Cytotoxicity against human HepG2 cells assessed as reduction in cell viability at <=10 uM by MTT assay; assay type: cell-based
[1] = Intrinsic clearance in human liver microsomes measured after 60 mins in presence of NADPH by LC-MS/MS analysis; assay type: ADME, Microsome; conditions: 1 h
[2] = Half life in mouse liver microsomes measured after 60 mins in presence of NADPH by LC-MS/MS analysis; assay type: ADME, Microsome; conditions: 1 h
[3] = target: T1, Proprotein convertase subtilisin/kexin type 9 (Homo sapiens, UniProt Q8NBP7); test: Modulation of PCSK9 in human HepG2 cells assessed as reduction in PCSK9 expression incubated for 24 hrs prior to compound washout followed by compound addition and measured after 24 hrs by ELISA; assay type: cell-based
T1 sequence (Q8NBP7 31-152 limits assumed): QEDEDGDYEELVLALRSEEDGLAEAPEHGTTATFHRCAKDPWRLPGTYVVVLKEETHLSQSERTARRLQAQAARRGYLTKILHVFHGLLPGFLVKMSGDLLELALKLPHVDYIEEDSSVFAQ
T1 sequence (Q8NBP7 153-692 limits assumed): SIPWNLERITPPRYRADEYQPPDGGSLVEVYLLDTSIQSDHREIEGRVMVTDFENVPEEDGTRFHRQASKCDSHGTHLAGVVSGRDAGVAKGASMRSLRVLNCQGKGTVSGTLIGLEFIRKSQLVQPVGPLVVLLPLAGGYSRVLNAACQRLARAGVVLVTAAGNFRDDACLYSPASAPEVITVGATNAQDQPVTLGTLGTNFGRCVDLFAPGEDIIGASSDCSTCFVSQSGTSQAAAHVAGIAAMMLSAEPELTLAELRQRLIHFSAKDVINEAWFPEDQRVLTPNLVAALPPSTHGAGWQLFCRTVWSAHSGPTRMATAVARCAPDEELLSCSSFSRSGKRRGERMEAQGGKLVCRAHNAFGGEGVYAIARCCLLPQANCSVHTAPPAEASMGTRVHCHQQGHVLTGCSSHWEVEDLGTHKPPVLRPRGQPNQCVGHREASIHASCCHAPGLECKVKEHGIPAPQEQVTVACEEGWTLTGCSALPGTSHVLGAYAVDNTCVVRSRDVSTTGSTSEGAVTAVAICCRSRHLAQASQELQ
How it was run: (§1)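 HepG2 cells grown to 90% confluence and plated at 1X105 cells/well, then left to settle overnight. Medium replaced with dose medium containing compound or DMSO vehicle for 24 h, refreshed with the same medium, then incubated 24 h more. Medium collected after centrifugation. PCSK9 measured by sandwich ELISA with TMB read-out at 450 nm. Values normalized to vehicle, mean of n = 3.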

[4] = Half life in rat liver microsomes measured after 60 mins in presence of NADPH by LC-MS/MS analysis; assay type: ADME, Microsome; conditions: 1 h
[5] = Intrinsic clearance in mouse liver microsomes measured after 60 mins in presence of NADPH by LC-MS/MS analysis; assay type: ADME, Microsome; conditions: for microsomal intrinsic clearance: microsomes, 1 h
[6] = target: T1, Proprotein convertase subtilisin/kexin type 9; test: Modulation of PCSK9 in human HepG2 cells assessed as reduction in PCSK9 expression at 1 uM incubated for 24 hrs prior to compound washout followed by compound addition and measured after 24 hrs by ELISA; assay type: cell-based; set-up: scale not given: the % may be the effect or the level left; conditions: filed as modulator, time 48.0 hrs; how it was run: as §1
[7] = Half life in human liver microsomes measured after 60 mins in presence of NADPH by LC-MS/MS analysis; assay type: ADME, Microsome; conditions: 1 h
[8] = Intrinsic clearance in rat liver microsomes measured after 60 mins in presence of NADPH by LC-MS/MS analysis; assay type: ADME, Microsome; conditions: for Intrinsic clearance in rat liver microsomes: 1 h
[9] = target: T1, Proprotein convertase subtilisin/kexin type 9; test: Modulation of PCSK9 in human HepG2 cells assessed as reduction in PCSK9 expression at 100 nM incubated for 24 hrs prior to compound washout followed by compound addition and measured after 24 hrs by ELISA; assay type: cell-based; set-up: scale not given: the % may be the effect or the level left; conditions: time 48.0 hrs; how it was run: as §1
[10] = target: T1, Proprotein convertase subtilisin/kexin type 9; test: Modulation of PCSK9 in human HepG2 cells assessed as reduction in PCSK9 expression at 10 nM incubated for 24 hrs prior to compound washout followed by compound addition and measured after 24 hrs by ELISA; assay type: cell-based; set-up: scale not given: the % may be the effect or the level left; conditions: time 48.0 hrs; how it was run: as §1
[11] = target: T1, Proprotein convertase subtilisin/kexin type 9; test: Modulation of PCSK9 in human HepG2 cells assessed as reduction in PCSK9 expression at 10 to 100 nM incubated for 24 hrs prior to compound washout followed by compound addition and measured after 24 hrs by ELISA; assay type: cell-based; conditions: filed as modulator, dose 10-100 nM, time 48.0 hrs
How it was run: (§2)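 HepG2 cells grown to 90% confluence, plated at 1X105 cells/well and left overnight. Medium then replaced with compound- or vehicle (DMSO)-containing dose medium, refreshed at 24 h, collected after a further 24 h. Secreted PCSK9 measured by sandwich ELISA with TMB read-out at 450 nm. Values normalized to DMSO group, mean of n = 3 ± SD.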

[12] = Half life in BTBR mouse at 6 mg/kg, ip administered as single dose by LC-MS/MS analysis; assay type: ADME, organism-based; conditions: in vivo
How it was run: (§3)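 Mice given a single intraperitoneal dose of 6 mg/kg. Formulation: DMSO (10 %) and Tween 80 (10 %) in PBS (80 %). Plasma samples collected and analysed by LC-MS/MS. AUC is total exposure after the single dose, Cmax is maximum plasma concentration, and T1/2 is half-life.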

[13] = AUC (0 to infinity) in BTBR mouse at 6 mg/kg, ip administered as single dose by LC-MS/MS analysis; assay type: ADME, organism-based; set-up: time infinity, route intraperitoneal, dose 6 mg/kg; conditions: in vivo; how it was run: as §3
[14] = Cmax in BTBR mouse at 6 mg/kg, ip administered as single dose by LC-MS/MS analysis; assay type: ADME, organism-based; set-up: route intraperitoneal, dose 6 mg/kg; conditions: in vivo; how it was run: as §3
[15] = target: T1, Proprotein convertase subtilisin/kexin type 9; test: Modulation of PCSK9 in human HepG2 cells assessed as reduction in PCSK9 expression at 1 to 10 uM incubated for 24 hrs prior to compound washout followed by compound addition and measured after 24 hrs by ELISA; assay type: cell-based; conditions: filed as modulator, dose 1-10 µM, time 48.0 hrs; how it was run: as §2
[16] = liver microsomes, read-out: CLH

## Fc1ccc2nc(Cc3c[nH]c4c(F)cccc34)n(Cc3ccncc3)c2c1
HepG2
  Activity: Non-Toxic

## Fc1ccc2nc(Cc3c[nH]c4c(F)cccc34)[nH]c2c1
[1]
  CLH: 79.4 µL/min/mg
[2]
  t1/2: 7.1 min
[3]
  EC50: 348 nM
[4]
  t1/2: 9.5 min
[5]
  microsomal intrinsic clearance: 194.9 µL/min/mg
[6]
  Activity: Active
[7]
  t1/2: 17.5 min
HepG2
  Activity: Non-Toxic
[8]
  Intrinsic clearance in rat liver microsomes: 145.6 µL/min/mg

## Fc1ccc2nc(Cc3c[nH]c4c(F)cccc34)n(Cc3ccccc3)c2c1
HepG2
  Activity: Non-Toxic

## Cn1c(C(=O)c2c[nH]c3c(F)cccc23)nc2ccc(F)cc21
[3]
  EC50: 0.15 nM
[5]; [16]
  microsomal CLint: 41.7 µL/min/mg
[9]
  Activity: 12.5%
[10]
  Activity: 35%
HepG2
  Activity: Non-Toxic
[8]; [16]
  microsomal CLint: 23 µL/min/mg

## Cn1c(C(=O)c2cn(S(=O)(=O)CCN3CCNCC3)c3c(F)cccc23)nc2ccc(F)cc21
[3]
  EC50: 161 nM
HepG2
  Activity: Non-Toxic

## [2H]C([2H])(c1nc2cc(F)ccc2[nH]1)c1c[nH]c2c(F)cccc12
[2]
  t1/2: 16.3 min
[4]
  t1/2: 23.5 min
[5]
  microsomal intrinsic clearance: 85.2 µL/min/mg
HepG2
  Activity: Non-Toxic
[8]
  Intrinsic clearance in rat liver microsomes: 59.1 µL/min/mg

## Cn1c(C(=O)c2c[nH]c3c(F)cccc23)nc2ccccc21
[11]
  Activity: Active
HepG2
  Activity: Non-Toxic

## OCCn1c(Cc2c[nH]c3c(F)cccc23)nc2ccc(F)cc21
HepG2
  Activity: Non-Toxic

## Fc1ccc2[nH]c(Cc3c[nH]c4c(F)cccc34)cc2c1
[1]
  CLH: 23 µL/min/mg
[2]
  t1/2: 16.5 min
[4]
  t1/2: 23.2 min
[5]
  microsomal intrinsic clearance: 83.9 µL/min/mg
[6]
  Activity: Active
[7]
  t1/2: 63.9 min
[8]
  Intrinsic clearance in rat liver microsomes: 60.7 µL/min/mg

## CCCCn1cc(C(=O)c2nc3ccc(F)cc3n2C)c2cccc(F)c21
[3]
  EC50: 0.28 nM
HepG2
  Activity: Non-Toxic

## Cn1c(C(=O)c2c[nH]c3c(F)cccc23)nc2c(F)cccc21
[11]
  Activity: Active
HepG2
  Activity: Non-Toxic

## Cn1c(C(=O)c2cn(S(=O)(=O)CCN3CCOCC3)c3c(F)cccc23)nc2ccc(F)cc21
[3]
  EC50: 0.69 nM
HepG2
  Activity: Non-Toxic

## O=C(c1nc2ccccc2[nH]1)c1c[nH]c2ccccc12
[2]
  t1/2: 25.8 min
[4]
  t1/2: 42.4 min
[5]
  microsomal intrinsic clearance: 54.6 µL/min/mg
HepG2
  Activity: Non-Toxic
[8]
  Intrinsic clearance in rat liver microsomes: 33.1 µL/min/mg

## Cn1c(C(=O)c2c[nH]c3cccc(F)c23)nc2ccc(F)cc21
HepG2
  Activity: Non-Toxic

## O=C(c1nc2ccc(F)cc2[nH]1)c1c[nH]c2c(F)cccc12
[12]
  half-life: 98.4 min
[2]
  t1/2: 30 min
[3]
  EC50: 2.46 nM
[4]
  t1/2: 47.8 min
[5]
  microsomal intrinsic clearance: 46.5 µL/min/mg
[6]
  Activity: 90%
[13]
  AUC(0-inf): 696 ng·h/mL
HepG2
  Activity: Non-Toxic
[8]
  Intrinsic clearance in rat liver microsomes: 29.4 µL/min/mg
[14]
  Cmax: 294 ng/mL

## O=C(c1nc2ccc(F)cc2[nH]1)c1c[nH]c2ccccc12
HepG2
  Activity: Non-Toxic

## Cn1cc(C(=O)c2nc3ccc(F)cc3n2C)c2cccc(F)c21
[3]
  EC50: 1.21 nM
HepG2
  Activity: Non-Toxic

## CC(C)Cn1c(Cc2c[nH]c3c(F)cccc23)nc2ccc(F)cc21
HepG2
  Activity: Non-Toxic

## O=C(c1nc2ccccc2[nH]1)c1c[nH]c2c(F)cccc12
HepG2
  Activity: Non-Toxic

## CC(C)(C)Cn1c(Cc2c[nH]c3c(F)cccc23)nc2ccc(F)cc21
HepG2
  Activity: Non-Toxic

## Cn1c(Cc2c[nH]c3c(F)cccc23)nc2ccc(F)cc21
[15]
  Activity: Active
HepG2
  Activity: Non-Toxic

## O=C(c1nc2c(F)cccc2[nH]1)c1c[nH]c2c(F)cccc12
HepG2
  Activity: Non-Toxic

## Cn1c(C(=O)c2c[nH]c3ccc(F)cc23)nc2ccc(F)cc21
HepG2
  Activity: Non-Toxic

## Cn1c(C(=O)c2cn(CCCCN3CCOCC3)c3c(F)cccc23)nc2ccc(F)cc21
[3]
  EC50: 88 nM
HepG2
  Activity: Non-Toxic

## Fc1ccc2nc(Cc3c[nH]c4c(F)cccc34)n(CCc3ccccc3)c2c1
HepG2
  Activity: Non-Toxic

## Cn1c(C(=O)c2cn(CCCN3CCOCC3)c3c(F)cccc23)nc2ccc(F)cc21
[3]
  EC50: 39.9 nM
HepG2
  Activity: Non-Toxic

## Cn1c(C(=O)c2c[nH]c3c(F)cccc23)nc2cc(F)ccc21
[9]
  Activity: 11.9%
[10]
  Activity: 34.4%
HepG2
  Activity: Non-Toxic

## Fc1ccc2nc(Cc3c[nH]c4c(F)cccc34)n(Cc3cccnc3)c2c1
HepG2
  Activity: Non-Toxic

## Cn1c(C(=O)c2c[nH]c3c(F)cccc23)nc2cccc(F)c21
[11]
  Activity: Active
HepG2
  Activity: Non-Toxic

## Cn1c(C(=O)c2cn(CCN3CCOCC3)c3c(F)cccc23)nc2ccc(F)cc21
[3]
  EC50: 11 nM
HepG2
  Activity: Non-Toxic

## Cn1c(C(=O)c2c[nH]c3cc(F)ccc23)nc2ccc(F)cc21
HepG2
  Activity: Non-Toxic

## Cn1c(C(=O)c2c[nH]c3ccccc23)nc2ccc(F)cc21
[11]
  Activity: Active
HepG2
  Activity: Non-Toxic

## O=C(c1cc2cc(F)ccc2[nH]1)c1c[nH]c2c(F)cccc12
[12]
  half-life: 78.6 min
[2]
  t1/2: 40.1 min
[4]
  t1/2: 76.9 min
[5]
  microsomal intrinsic clearance: 34.6 µL/min/mg
[6]
  Activity: Active
[13]
  AUC(0-inf): 610 ng·h/mL
HepG2
  Activity: Non-Toxic
[8]
  Intrinsic clearance in rat liver microsomes: 18.1 µL/min/mg
[14]
  Cmax: 323 ng/mL
